Experimental data published in ChEMBL document CHEMBL2086296, “Synthesis of novel quinoline-2-one based chalcones of potential anti-tumor activity” (Eur J Med Chem, 2012).

Columns and labels:
HCT-116 = assay: Cytotoxicity against human HCT116 cells after 24 hrs by SRB assay; format: cell-based; details: hct-116, 24 h
Outline: (§1)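 NCI 60-cell screen. Cells grown in RPMI 1640 with 5% FBS and 2 mM L-glutamine, seeded at 5,000–40,000 cells/well, preincubated 24 h at 37 °C in 5% CO2. Drug stock in DMSO, diluted in medium with gentamicin; five final concentrations, 100, 10, 1.0, 0.1 and […]. Time-zero plates were TCA-fixed. Protein read by SRB staining; GI50, TGI and LC50 taken relative to time-zero.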

NCI-H23 = assay: Cytotoxicity against human NCI-H23 cells after 24 hrs by SRB assay; format: functional; details: NCI-H23, 24 h
Outline: (§2)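 NCI 60-line screen. Cells in RPMI 1640 with 5% FBS and 2 mM L-glutamine, seeded at 5,000–40,000 cells/well by doubling time, then incubated 24 h at 37 °C, 5% CO2 before dosing. Time-zero plates fixed with TCA at drug addition. DMSO stocks diluted in medium with gentamicin to five concentrations, […]. Protein read by SRB staining. GI50, TGI and LC50 derived relative to control and time-zero.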

NCI-H226 = assay: Cytotoxicity against human NCI-H226 cells after 24 hrs by SRB assay; format: cell-based; details: nci-h226, 24 h; outline: as §1
LOX IMVI = assay: Cytotoxicity against human LOXIMVI cells after 24 hrs by SRB assay; format: functional; outline: as §2
MDA-MB-435 = assay: Cytotoxicity against human MDA-MB-435 cells after 24 hrs by SRB assay; format: functional; details: MDA-MB-435, 24 h; outline: as §2
SK-MEL-28 [1] = assay: (§3) Cytotoxicity against human SK-MEL-28 cells after 24 hrs by SRB assay; format: functional; details: SK-MEL-28, 24 h; outline: as §2
M14 [2] = assay: (§4) Cytotoxicity against human M14 cells after 24 hrs by SRB assay; format: cell-based; details: m14, 24 h; outline: as §1
HL-60 = assay: Cytotoxicity against human HL60 cells after 24 hrs by SRB assay; format: functional; details: HL-60, 24 h; outline: as §2
SW-620 = assay: Cytotoxicity against human SW620 cells after 24 hrs by SRB assay; format: cell-based; details: sw-620, 24 h
Outline: (§5)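 NCI 60-cell-line screen: cells grown in RPMI 1640 with 5% FBS and 2 mM L-glutamine, seeded at 5,000–40,000 cells/well by doubling time, and preincubated 24 h at 37 °C in 5% CO2. Time-zero plates were TCA-fixed. DMSO stocks were diluted in medium with gentamicin to five concentrations (100, 10, 1.0, 0.1, […]). Protein was read by SRB, and GI50, TGI and LC50 were derived against time-zero.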

TK-10 = assay: Cytotoxicity against human TK10 cells after 24 hrs by SRB assay; format: functional; details: TK-10, 24 h
Outline: (§6)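 NCI 60-cell screen. Cells are grown in RPMI 1640 with 5% FBS and 2 mM L-glutamine and seeded at 5,000–40,000 cells/well according to doubling time. They are preincubated 24 h at 37 °C in 5% CO2, and Tz plates are TCA-fixed at drug addition. Drug stock is in DMSO, diluted in medium with gentamicin, and tested at five concentrations (100, 10, 1.0, 0.1, […]). Protein is read by SRB staining. GI50, TGI and LC50 are derived relative to time-zero and control wells.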

BT-549 = assay: Cytotoxicity against human BT549 cells after 24 hrs by SRB assay; format: cell-based; details: bt-549, 24 h; outline: as §1
UACC-257 [3] = assay: (§7) Cytotoxicity against human UACC257 cells after 24 hrs by SRB assay; format: functional; details: UACC-257, 24 h; outline: as §6
OVCAR-3 = assay: Cytotoxicity against human OVCAR3 cells after 24 hrs by SRB assay; format: functional; details: OVCAR-3, 24 h; outline: as §2
CAKI-1 [4] = assay: (§8) Cytotoxicity against human CAKI-1 cells after 24 hrs by SRB assay; format: functional; details: CAKI-1, 24 h; outline: as §2
SK-MEL-5 = assay: Cytotoxicity against human SK-MEL-5 cells after 24 hrs by SRB assay; format: cell-based; details: sk-mel-5, 24 h; outline: as §1
A549 = assay: Cytotoxicity against human A549 cells after 24 hrs by SRB assay; format: functional; details: A549, 24 h; outline: as §2
EKVX = assay: Cytotoxicity against human EKVX cells after 24 hrs by SRB assay; format: functional; outline: as §2
OVCAR-5 = assay: Cytotoxicity against human OVCAR5 cells after 24 hrs by SRB assay; format: cell-based; details: ovcar-5, 24 h; outline: as §1
HCC 2998 = assay: Cytotoxicity against human HCC2998 cells after 24 hrs by SRB assay; format: functional; details: HCC 2998, 24 h; outline: as §2
SF-539 = assay: Cytotoxicity against human SF539 cells after 24 hrs by SRB assay; format: functional; details: SF-539, 24 h; outline: as §2
COLO 205 = assay: Cytotoxicity against human COLO205 cells after 24 hrs by SRB assay; format: cell-based; details: colo 205, 24 h; outline: as §1
U-251 = assay: Cytotoxicity against human U251 cells after 24 hrs by SRB assay; format: cell-based; details: u-251, 24 h; outline: as §5
SF-295 = assay: Cytotoxicity against human SF295 cells after 24 hrs by SRB assay; format: cell-based; details: sf-295, 24 h; outline: as §1
UACC-257 [5] = assay: as §7; format: cell-based; details: uacc-257, 24 h; outline: as §5
SK-MEL-28 [6] = assay: as §3; format: cell-based; details: sk-mel-28, 24 h; outline: as §1
UACC-62 = assay: Cytotoxicity against human UACC62 cells after 24 hrs by SRB assay; format: functional; details: UACC-62, 24 h; outline: as §6
M14 [7] = assay: as §4; format: functional; details: M14, 24 h; outline: as §2
[8] = Cytotoxicity against human Hs 578T cells after 24 hrs by SRB assay; format: functional; outline: as §2
CAKI-1 [9] = assay: as §8; format: cell-based; details: caki-1, 24 h; outline: as §1
SK-OV-3 = assay: Cytotoxicity against human SKOV3 cells after 24 hrs by SRB assay; format: functional; details: SK-OV-3, 24 h; outline: as §2
UO-31 [10] = assay: (§9) Cytotoxicity against human UO31 cells after 24 hrs by SRB assay; format: cell-based; details: uo-31, 24 h; outline: as §5
IGROV-1 [11] = assay: (§10) Cytotoxicity against human IGROV1 cells after 24 hrs by SRB assay; format: functional; details: IGROV-1, 24 h; outline: as §2
NCI-H322M [12] = assay: (§11) Cytotoxicity against human NCI-H322M cells after 24 hrs by SRB assay; format: cell-based; outline: as §1
Malme-3M [13] = assay: (§12) Cytotoxicity against human MALME-3M cells after 24 hrs by SRB assay; format: cell-based; outline: as §1
NCI-H322M [14] = assay: as §11; format: functional; outline: as §2
UO-31 [15] = assay: as §9; format: functional; details: UO-31, 24 h; outline: as §6
Malme-3M [16] = assay: as §12; format: functional; outline: as §2
IGROV-1 [17] = assay: as §10; format: cell-based; details: igrov-1, 24 h; outline: as §1

## COc1ccc(C(=O)/C=C/c2cc3ccccc3[nH]c2=O)cc1
HCT-116
  LC50: 31.6 µM
NCI-H23
  GI50: 2.9 µM
  TGI: 14.9 µM
NCI-H226
  LC50: > 100 µM
LOX IMVI
  GI50: 1.85 µM
  TGI: 5.54 µM
MDA-MB-435
  GI50: 3.92 µM
  TGI: 17.4 µM
SK-MEL-28 [1]
  GI50: 7.59 µM
  TGI: 30.6 µM
M14 [2]
  LC50: > 100 µM
HL-60
  GI50: 3.36 µM
  TGI: > 100 µM
SW-620
  LC50: 40.2 µM
TK-10
  GI50: 3.54 µM
  TGI: 55.8 µM
BT-549
  LC50: 46.3 µM
UACC-257 [3]
  GI50: 4.9 µM
  TGI: 18 µM
OVCAR-3
  GI50: 2.49 µM
  TGI: 6.72 µM
CAKI-1 [4]
  GI50: 1.78 µM
  TGI: 3.51 µM
SK-MEL-5
  LC50: 45 µM
A549
  GI50: 3.21 µM
  TGI: > 100 µM
EKVX
  GI50: 4.4 µM
  TGI: 83.8 µM
OVCAR-5
  LC50: > 100 µM
HCC 2998
  GI50: 2.5 µM
  TGI: 6.49 µM
SF-539
  GI50: 2.76 µM
  TGI: 7.49 µM
COLO 205
  LC50: 77.6 µM
U-251
  LC50: > 100 µM
SF-295
  LC50: 80.8 µM
UACC-257 [5]
  LC50: 65.5 µM
SK-MEL-28 [6]
  LC50: > 100 µM
UACC-62
  GI50: 4.38 µM
  TGI: 19.3 µM
M14 [7]
  GI50: 4.06 µM
  TGI: 22.5 µM
[8]
  GI50: 3.3 µM
  TGI: > 100 µM
CAKI-1 [9]
  LC50: 6.9 µM
SK-OV-3
  GI50: 4.44 µM
  TGI: > 100 µM

## O=C(/C=C/c1cc2ccccc2[nH]c1=O)c1ccc(O)cc1
HCT-116
  LC50: 9.91 µM
NCI-H23
  GI50: 3.18 µM
  TGI: 20 µM
NCI-H226
  LC50: 34.5 µM
LOX IMVI
  GI50: 2.47 µM
  TGI: 12.7 µM
UO-31 [10]
  LC50: > 100 µM
MDA-MB-435
  GI50: 2.94 µM
  TGI: 16.8 µM
SK-MEL-28 [1]
  GI50: 5.11 µM
  TGI: 19.5 µM
IGROV-1 [11]
  GI50: 4.35 µM
  TGI: 45.1 µM
M14 [2]
  LC50: > 100 µM
NCI-H322M [12]
  LC50: 55.5 µM
HL-60
  GI50: 2.66 µM
  TGI: 6.86 µM
SW-620
  LC50: > 100 µM
TK-10
  GI50: 3.81 µM
  TGI: 11.8 µM
Malme-3M [13]
  LC50: > 100 µM
BT-549
  LC50: > 100 µM
UACC-257 [3]
  GI50: 3.87 µM
  TGI: 16 µM
NCI-H322M [14]
  GI50: 3.98 µM
  TGI: 16.8 µM
UO-31 [15]
  GI50: 4.38 µM
  TGI: 26.6 µM
Malme-3M [16]
  GI50: 10.4 µM
  TGI: 33.6 µM
OVCAR-3
  GI50: 3.22 µM
  TGI: 11.8 µM
CAKI-1 [4]
  GI50: 4.71 µM
  TGI: > 100 µM
SK-MEL-5
  LC50: 37.3 µM
A549
  GI50: 2.73 µM
  TGI: 11.8 µM
EKVX
  GI50: 13.4 µM
  TGI: 27.2 µM
OVCAR-5
  LC50: 44.4 µM
HCC 2998
  GI50: 4.13 µM
  TGI: 22.3 µM
SF-539
  GI50: 2.55 µM
  TGI: 8.64 µM
COLO 205
  LC50: 76.8 µM
U-251
  LC50: 45.3 µM
IGROV-1 [17]
  LC50: > 100 µM
SF-295
  LC50: > 100 µM
UACC-257 [5]
  LC50: 47.9 µM
SK-MEL-28 [6]
  LC50: 66.3 µM
UACC-62
  GI50: 2.88 µM
  TGI: 8.73 µM
M14 [7]
  GI50: 2.6 µM
  TGI: 6.57 µM
[8]
  GI50: 6.15 µM
  TGI: > 100 µM
CAKI-1 [9]
  LC50: > 100 µM

## O=C(/C=C/c1cc2ccccc2[nH]c1=O)/C=C/c1cc2ccccc2[nH]c1=O
HCT-116
  LC50: > 100 µM
NCI-H23
  GI50: 2.42 µM
  TGI: 87.7 µM
NCI-H226
  LC50: > 100 µM
LOX IMVI
  GI50: 0.134 µM
  TGI: 0.352 µM
MDA-MB-435
  GI50: 0.258 µM
  TGI: 0.81 µM
SK-MEL-28 [1]
  GI50: 4.96 µM
  TGI: > 100 µM
M14 [2]
  LC50: > 100 µM
HL-60
  GI50: 3.38 µM
  TGI: > 100 µM
SW-620
  LC50: > 100 µM
TK-10
  GI50: 4.6 µM
  TGI: > 100 µM
BT-549
  LC50: > 100 µM
UACC-257 [3]
  GI50: 1.98 µM
  TGI: 4.79 µM
OVCAR-3
  GI50: 4.2 µM
  TGI: > 100 µM
CAKI-1 [4]
  GI50: 2.36 µM
  TGI: > 100 µM
SK-MEL-5
  LC50: > 100 µM
A549
  GI50: 0.764 µM
EKVX
  GI50: 2.61 µM
  TGI: > 100 µM
HCC 2998
  GI50: 0.839 µM
  TGI: 2.22 µM
SF-539
  GI50: 2.13 µM
  TGI: > 100 µM
COLO 205
  LC50: > 100 µM
U-251
  LC50: > 100 µM
SF-295
  LC50: > 100 µM
UACC-257 [5]
  LC50: > 100 µM
SK-MEL-28 [6]
  LC50: > 100 µM
UACC-62
  GI50: 4.61 µM
  TGI: > 100 µM
M14 [7]
  GI50: 0.393 µM
CAKI-1 [9]
  LC50: > 100 µM
SK-OV-3
  GI50: 18.1 µM
  TGI: > 100 µM
